From ChEMBL document CHEMBL3526132, “In vitro metabolism of BIIB021, an inhibitor of heat shock protein 90, in liver microsomes and hepatocytes of rats, dogs, and humans and recombinant human cytochrome P450 isoforms” (Drug Metab Dispos, 2012)
One block for each molecule: values may come before it.

Legend:
CYP3A4 = CYP3A4 (Homo sapiens, UniProt P08684); assay: Drug metabolism assessed as unchanged drug level in baculovirus-infected Sf9 cell microsomes expressing human recombinant CYP3A4 at 10 uM after 30 mins by LC-RAM-MS analysis; assay type: ADME; conditions: read-out: Drug metabolism
Method in brief: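 Microsomes from baculovirus-infected Sf9 cells expressing recombinant human CYP3A4 with CYP450 reductase (50 pmol/mL) incubated in duplicate with 10 µM [14C]BIIB021 (0.5 µCi/mL) in 100 mM potassium phosphate pH 7.4. Reaction started with 1 mM NADPH (final), run 30 min at 37°C with gentle shaking, stopped with ice-cold acetonitrile containing 0.1% formic acid, centrifuged, and supernatant analysed by LC-MS.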

Liver microsome [1] = assay: Drug metabolism in human liver microsomes assessed as CF3785 metabolite formation at 10 uM […] by LC-RAM-MS analysis in presence of anti-CYP2D6 monoclonal antibody; assay type: ADME
Method in brief: (§1)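 All components except substrate and NADPH were preincubated 15 min on ice, then 5 min at 37°C. Substrate and NADPH were added and incubated 60 min at 37°C. Incubations without antibody served as positive controls.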

Liver microsome [2] = assay: Drug metabolism in human liver microsomes assessed as CF3785 metabolite formation at 10 uM […] by LC-RAM-MS analysis in presence of anti-CYP1A2 monoclonal antibody; assay type: ADME; method in brief: as §1
Liver microsome [3] = assay: Drug metabolism in human liver microsomes assessed as CF3785 metabolite formation at 10 uM […] by LC-RAM-MS analysis in presence of anti-CYP2B6 monoclonal antibody; assay type: ADME; method in brief: as §1
Liver microsome [4] = assay: Drug metabolism in human liver microsomes assessed as CF2246 metabolite formation at 10 uM after […] by LC-RAM-MS analysis in presence of anti-CYP3A4 monoclonal antibody; assay type: ADME; method in brief: as §1
Liver microsome [5] = assay: Drug metabolism in human liver microsomes assessed as CF2246 metabolite formation at 10 uM after […] by LC-RAM-MS analysis in presence of anti-CYP2E1 monoclonal antibody; assay type: ADME; method in brief: as §1
[6] = Drug metabolism in human liver cytosol assessed as CF2483 metabolite formation at 10 uM after 30 mins by LC-RAM-MS analysis; assay type: ADME, tissue-based; conditions: 0.5 h
Method in brief: (§2)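 Human liver cytosol (1 mg/mL protein) incubated with 10 µM [14C]BIIB021 (0.5 µCi/mL) in 100 mM phosphate buffer, pH 7.4, for 30 min. Reaction quenched with ice-cold acetonitrile, then centrifuged 10 min at 4°C, and supernatant analysed by LC-MS. Where used, inhibitors (isovanillin 100 µM, menadione 100 µM, allopurinol 100 µM, raloxifene 50 µM) were preincubated in cytosol 10 min at 37°C before substrate addition.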

Liver microsome [7] = assay: Drug metabolism in human liver microsomes assessed as CF2246 metabolite formation at 10 uM […] by LC-RAM-MS analysis in presence of anti-CYP2C19 monoclonal antibody; assay type: ADME; method in brief: as §1
[8] = Drug metabolism in human liver cytosol assessed as CF2483 metabolite formation at 10 uM after 30 mins by LC-RAM-MS analysis in presence of xanthine oxidase inhibitor allopurinol; assay type: ADME; conditions: 0.5 h; method in brief: as §2
[9] = Drug metabolism in human liver cytosol assessed as CF2483 metabolite formation at 10 uM after 30 mins by LC-RAM-MS analysis in presence of aldehyde oxidase inhibitor raloxifene; assay type: ADME; conditions: 0.5 h; method in brief: as §2
Liver microsome [10] = assay: Drug metabolism in human liver microsomes assessed as CF2246 metabolite formation at 10 uM […] by LC-RAM-MS analysis in presence of anti-CYP2B6 monoclonal antibody; assay type: ADME; method in brief: as §1
[11] = Drug metabolism in human liver cytosol assessed as CF2483 metabolite formation at 10 uM after 30 mins by LC-RAM-MS analysis in presence of aldehyde oxidase inhibitor isovanillin; assay type: ADME; conditions: 0.5 h; method in brief: as §2
Liver microsome [12] = assay: Drug metabolism in human liver microsomes assessed as CF3785 metabolite formation at 10 uM […] by LC-RAM-MS analysis in presence of anti-CYP2E1 monoclonal antibody; assay type: ADME; method in brief: as §1
Liver microsome [13] = assay: Drug metabolism in human liver microsomes assessed as CF2246 metabolite formation at 10 uM after […] by LC-RAM-MS analysis in presence of anti-CYP2A6 monoclonal antibody; assay type: ADME; method in brief: as §1
Liver microsome [14] = assay: Drug metabolism in human liver microsomes assessed as CF3785 metabolite formation at 10 uM […] by LC-RAM-MS analysis in presence of anti-CYP2A6 monoclonal antibody; assay type: ADME; method in brief: as §1
[15] = Drug metabolism in human liver cytosol assessed as CF2483 metabolite formation at 10 uM after 30 mins by LC-RAM-MS analysis in presence of aldehyde oxidase inhibitor menadione; assay type: ADME; conditions: 0.5 h; method in brief: as §2
Liver microsome [16] = assay: Drug metabolism in human liver microsomes assessed as CF2246 metabolite formation at 10 uM […] by LC-RAM-MS analysis in presence of anti-CYP1A2 monoclonal antibody; assay type: ADME; method in brief: as §1
Liver microsome [17] = assay: Drug metabolism in human liver microsomes assessed as CF2246 metabolite formation at 10 uM after […] by LC-RAM-MS analysis in presence of anti-CYP2D6 monoclonal antibody; assay type: ADME; method in brief: as §1
[18] = Drug level in human liver cytosol treated with [14C]BIIB021 at 10 uM after 30 mins by LC-RAM-MS analysis in presence of xanthine oxidase inhibitor allopurinol; assay type: ADME, tissue-based; conditions: 0.5 h; method in brief: as §2
[19] = Drug level in human liver cytosol treated with [14C]BIIB021 at 10 uM after 30 mins by LC-RAM-MS analysis; assay type: ADME, tissue-based; conditions: 0.5 h; method in brief: as §2
Liver microsome [20] = assay: Drug level in human liver microsomes treated with [14C]BIIB021 at 10 uM after 90 mins by LC-RAM-MS analysis in presence of anti-CYP2D6 monoclonal antibody; assay type: ADME; conditions: 1.5 h
Liver microsome [21] = assay: Drug level in human liver microsomes treated with [14C]BIIB021 at 10 uM […] by LC-RAM-MS analysis in presence of anti-CYP2C19 monoclonal antibody; assay type: ADME; conditions: 1.5 h
Liver microsome [22] = assay: Drug level in human liver microsomes treated with [14C]BIIB021 at 10 uM after 90 mins by LC-RAM-MS analysis in presence of anti-CYP2B6 monoclonal antibody; assay type: ADME; conditions: 1.5 h
Liver microsome [23] = assay: Drug level in human liver microsomes treated with [14C]BIIB021 at 10 uM […] by LC-RAM-MS analysis in presence of anti-CYP1A2 monoclonal antibody; assay type: ADME; conditions: 1.5 h
Liver microsome [24] = assay: Drug level in human liver microsomes treated with [14C]BIIB021 at 10 uM […] by LC-RAM-MS analysis in presence of anti-CYP2E1 monoclonal antibody; assay type: ADME; conditions: 1.5 h
Liver microsome [25] = assay: Drug level in human liver microsomes treated with [14C]BIIB021 at 10 uM after 90 mins by LC-RAM-MS analysis in presence of anti-CYP3A4 monoclonal antibody; assay type: ADME; conditions: 1.5 h
Liver microsome [26] = assay: Drug level in human liver microsomes treated with [14C]BIIB021 at 10 uM after 90 mins by LC-RAM-MS analysis in presence of anti-CYP2A6 monoclonal antibody; assay type: ADME; conditions: 1.5 h

Sequence of CYP3A4 (P08684 whole entry): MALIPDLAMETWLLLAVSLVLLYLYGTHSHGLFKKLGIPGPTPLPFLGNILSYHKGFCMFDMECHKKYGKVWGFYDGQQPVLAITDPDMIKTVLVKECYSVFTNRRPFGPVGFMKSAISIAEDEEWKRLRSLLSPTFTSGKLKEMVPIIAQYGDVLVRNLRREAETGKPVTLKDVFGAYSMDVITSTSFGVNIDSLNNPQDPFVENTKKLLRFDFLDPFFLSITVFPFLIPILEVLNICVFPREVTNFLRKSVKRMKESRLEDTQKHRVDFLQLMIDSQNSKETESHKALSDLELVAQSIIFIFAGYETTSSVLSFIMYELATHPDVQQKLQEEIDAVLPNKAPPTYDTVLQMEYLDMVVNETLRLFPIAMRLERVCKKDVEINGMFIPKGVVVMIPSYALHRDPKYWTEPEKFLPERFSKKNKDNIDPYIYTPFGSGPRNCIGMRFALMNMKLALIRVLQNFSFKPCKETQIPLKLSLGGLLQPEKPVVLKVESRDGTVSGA

remaining at 0.5 h, 10 µM (CYP3A4): 70% | Drug metabolism (Liver microsome [1]): metabolite_detected | Drug metabolism (Liver microsome [2]): metabolite_detected | Drug metabolism (Liver microsome [3]): metabolite_detected | Drug metabolism (Liver microsome [4]): metabolite_detected | Drug metabolism (Liver microsome [5]): metabolite_detected | Drug metabolism [6]: metabolite_detected | Drug metabolism (Liver microsome [7]): metabolite_detected | Drug metabolism [8]: metabolite_detected | Drug metabolism [9]: metabolite_not_detected | Drug metabolism (Liver microsome [10]): metabolite_detected | Drug metabolism [11]: metabolite_not_detected | Drug metabolism (Liver microsome [12]): metabolite_detected | Drug metabolism (Liver microsome [13]): metabolite_detected | Drug metabolism (Liver microsome [14]): metabolite_detected | Drug metabolism [15]: metabolite_not_detected | Drug metabolism (Liver microsome [16]): metabolite_detected | Drug metabolism (Liver microsome [17]): metabolite_detected
Structure (SMILES): COc1c(C)cnc(Cn2[14cH]nc3c(Cl)nc(N)nc32)c1C

Drug metabolism [18]: metabolite_detected | Drug metabolism [19]: metabolite_detected
Structure (SMILES): COc1c(C)cnc(Cn2c(O)nc3c(Cl)nc(N)nc32)c1C

Drug metabolism (Liver microsome [20]): metabolite_detected | Drug metabolism (Liver microsome [21]): metabolite_detected | Drug metabolism (Liver microsome [22]): metabolite_detected | Drug metabolism (Liver microsome [23]): metabolite_detected | Drug metabolism (Liver microsome [24]): metabolite_detected | Drug metabolism (Liver microsome [25]): metabolite_detected | Drug metabolism (Liver microsome [26]): metabolite_detected
Structure (SMILES): Cc1cnc(Cn2cnc3c(Cl)nc(N)nc32)c(C)c1O

Drug metabolism (Liver microsome [20]): metabolite_detected | Drug metabolism (Liver microsome [22]): metabolite_detected | Drug metabolism (Liver microsome [23]): metabolite_detected | Drug metabolism (Liver microsome [24]): metabolite_detected | Drug metabolism (Liver microsome [26]): metabolite_detected
Structure (SMILES): COc1c(CO)cnc(Cn2cnc3c(Cl)nc(N)nc32)c1C
